In ChEMBL document CHEMBL5055628, “Anticancer properties of indole derivatives as IsoCombretastatin A-4 analogues” (Eur J Med Chem, 2021):
Calls of active or inactive are those of the source. The calls are words filed in the database; no cut-off is given here.

Legend:
HCT-116 = assay: Cytotoxicity against human HCT-116 cells assessed as inhibition of cell growth measured after 72 hrs by CellTiter-Glo reagent based luminescence assay; format: functional; settings: HCT-116, 72 h
In short: (§1)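 Cells (HCT-116 in McCoy's 5A; U87-MG in DMEM 4.5 g/L glucose; all with 10% serum, 1% glutamine, 37 °C, 5% CO2) seeded at 3 × 10³/well, treated after 24 h with 10 final concentrations by serial dilution; vehicle controls. After 72 h, CellTiter-Glo luminescence; IC50 from four- or five-parameter logistic fit, triplicate, mean of three experiments.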

[1] = Drug metabolism in rat liver microsomes assessed as hydroxylated metabolite formation measured after 96 hrs by ESI-HRMS assay; format: ADME, Microsome
In short: (§2)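 Compound at 100 μM final incubated at 37 °C with rat or human liver microsomes (1 mg/mL protein, 10 mM buffer pH 7.4) plus NADPH-generating system (0.6 mM NADPNa4, 6.4 mM glucose-6-phosphate, 2 U/mL G6PDH). After 96 h, ethyl acetate extraction and HPLC-MS/MS (positive ESI, m/z 150–450, collision-induced dissociation) to identify metabolites.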

[2] = Drug metabolism in rat liver microsomes assessed as O-demethylated metabolite formation measured after 96 hrs by ESI-HRMS assay; format: ADME, Microsome
In short: (§3)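 Rat or human liver microsomes at 1 mg/mL final protein in 10 mM buffer, pH 7.4, prewarmed to 37 °C with an NADPH-generating system (0.6 mM NADP, 6.4 mM glucose-6-phosphate, 2 U/mL G6P dehydrogenase). Substrate 100 μM final; shaken at 37 °C. Triplicate aliquots taken at 0–96 h (up to 144 h), ethyl acetate quench with internal standard, then HPLC-MS/MS (positive ESI, m/z 150–450, CID).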

[3] = Drug metabolism in human liver microsomes assessed as hydroxylated metabolite formation measured after 96 hrs by ESI-HRMS assay; format: ADME, Microsome; in short: as §2
[4] = Drug metabolism in human liver microsomes assessed as O-demethylated metabolite formation measured after 96 hrs by ESI-HRMS assay; format: ADME, Microsome; in short: as §3
[5] = Metabolic stability in rat liver microsomes assessed as half life measured after 96 hrs by HPLC-MS/MS analysis; format: ADME, Microsome
In short: (§4)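 Compound (100 μM final) incubated at 37 °C with rat or human liver microsomes (1 mg/mL protein, pH 7.4) and NADPH-generating system; triplicate aliquots at 0–144 h quenched with isoCA-4 internal standard and ethyl acetate, quantified by HPLC-MS/MS against calibration curves.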

[6] = Metabolic stability in human liver microsomes assessed as half life measured after 96 hrs by HPLC-MS/MS analysis; format: ADME, Microsome; in short: as §4
[7] = Inhibition of porcine brain tubulin polymerization incubated for 30 mins followed by cooling on ice for 10 mins and measured by UV spectrometer assay; format: tissue-based, Sus scrofa
In short: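 Porcine brain tubulin (Shelanski isolation) in 0.1 M MES, 1.5 mM GTP, 1 mM EGTA, 1 mM β-ME, 1 mM MgCl2, pH 6.7, diluted to 1.5 mg/mL; ligand or DMSO 30 min at 20 °C, 10 min on ice. Assembly by 450 nm turbidity on 4→37 °C shift, plateau minus baseline vs no-ligand control (100%); IC50 from mono-exponential fit of ligand:tubulin ratio, three independent experiments.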

[8] = Drug metabolism in rat liver microsomes assessed as N-demethylated metabolite formation measured after 96 hrs by ESI-HRMS assay; format: ADME, Microsome; in short: as §2
[9] = Drug metabolism in human liver microsomes assessed as N-demethylated metabolite formation measured after 96 hrs by ESI-HRMS assay; format: ADME, Microsome; in short: as §2
U-87 MG = assay: Cytotoxicity against human U-87 MG cells assessed as inhibition of cell growth measured after 72 hrs by CellTiter-Glo reagent based luminescence assay; format: functional, U-87MG ATCC; in short: as §1
A549 = assay: Cytotoxicity against human A549 cells assessed as inhibition of cell growth measured after 72 hrs by CellTiter-Glo reagent based luminescence assay; format: functional; settings: A549, 72 h
In short: (§5)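 Cells seeded at 3 × 10³/well and grown 24 h. A549, MDA-MB231, K562 and K562R (doxorubicin-resistant) were in RPMI 1640; MiaPaCa2 and HT29 in DMEM (4.5 g/L glucose); all media had 10% FCS and 1% glutamine, at 37 °C and 5% CO₂. Cells got 10 final concentrations by serial dilution, with vehicle controls, for 72 h. CellTiter-Glo luminescence was read after 15 min. Triplicate runs; IC50 from four- or five-parameter logistic fits.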

MDA-MB-231 = assay: Cytotoxicity against human MDA-MB-231 cells assessed as inhibition of cell growth measured after 72 hrs by CellTiter-Glo reagent based luminescence assay; format: functional; settings: MDA-MB-231, 72 h; in short: as §5
MIA PaCa-2 = assay: Cytotoxicity against human MIA PaCa-2 cells assessed as inhibition of cell growth measured after 72 hrs by CellTiter-Glo reagent based luminescence assay; format: functional; settings: MIA PaCa-2, 72 h; in short: as §5
HT-1080 = assay: Cytotoxicity against human HT-1080 cells assessed as inhibition of cell growth measured after 72 hrs by CellTiter-Glo reagent based luminescence assay; format: functional; settings: HT-1080, 72 h
K562 [10] = assay: Cytotoxicity against human K562 cells assessed as inhibition of cell growth measured after 72 hrs by CellTiter-Glo reagent based luminescence assay; format: functional; settings: K562, 72 h; in short: as §5
K-562R [11] = assay: Cytotoxicity against human K-562R cells assessed as inhibition of cell growth measured after 72 hrs by CellTiter-Glo reagent based luminescence assay; format: functional; in short: as §5
HT-29 = assay: Cytotoxicity against human HT-29 cells assessed as inhibition of cell growth measured after 72 hrs by CellTiter-Glo reagent based luminescence assay; format: functional; settings: HT-29, 72 h; in short: as §5
K562 [12] = assay: Cell cycle arrest in human K562 cells assessed as accumulation of cells in G2/M phase at 0.5 nM measured after 24 hrs by PI staining based flowcytometry; format: functional
In short: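 Exponentially growing K562 cells exposed to compound (0.5 and 1 nM) or DMSO alone for 24 h. DNA content stained with propidium iodide and cell-cycle distribution read by flow cytometry.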

K562 [13] = assay: Induction of mitochondrial dysfunction in human K562 cells assessed as green monomer formation at 0.5 nM measured after 48 hrs by JC-1 staining based flow cytometry (reference value: 1.3%); format: functional
K562 [14] = assay: Induction of mitochondrial dysfunction in human K562 cells assessed as red aggregate formation at 0.5 nM measured after 48 hrs by JC-1 staining based flow cytometry (reference value: 98.3%); format: functional
K562 [15] = assay: Induction of mitochondrial dysfunction in human K562 cells assessed as green monomer formation at 1 nM measured after 48 hrs by JC-1 staining based flow cytometry (reference value: 1.3%); format: functional
K562 [16] = assay: Induction of mitochondrial dysfunction in human K562 cells assessed as red aggregate formation at 1 nM measured after 48 hrs by JC-1 staining based flow cytometry (reference value: 98.3%); format: functional
K562 [17] = assay: Induction of mitochondrial dysfunction in human K562 cells assessed as green monomer formation at 5 nM measured after 48 hrs by JC-1 staining based flow cytometry (reference value: 1.3%); format: functional
K562 [18] = assay: Induction of mitochondrial dysfunction in human K562 cells assessed as red aggregate formation at 5 nM measured after 48 hrs by JC-1 staining based flow cytometry (reference value: 98.3%); format: functional
K562 [19] = assay: Induction of mitochondrial dysfunction in human K562 cells assessed as green monomer formation at 10 nM measured after 48 hrs by JC-1 staining based flow cytometry (reference value: 1.3%); format: functional
K562 [20] = assay: Induction of mitochondrial dysfunction in human K562 cells assessed as red aggregate formation at 10 nM measured after 48 hrs by JC-1 staining based flow cytometry (reference value: 98.3%); format: functional
K562 [21] = assay: Induction of mitochondrial dysfunction in human K562 cells assessed as green monomer formation at 50 nM measured after 48 hrs by JC-1 staining based flow cytometry (reference value: 1.3%); format: functional
K562 [22] = assay: Induction of mitochondrial dysfunction in human K562 cells assessed as red aggregate formation at 50 nM measured after 48 hrs by JC-1 staining based flow cytometry (reference value: 98.3%); format: functional
K562 [23] = assay: Anticlonogenic activity against human K562 cells assessed as reduction in number of cell colonies at 0.05 to 10 nM measured after 10 days by MTT reagent based colony formation assay; format: functional; settings: dose 0.05-10 nM, time 10.0 day
In short: (§6)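 10^3 K562 cells (RPMI 1640, 10% FBS) or imatinib-resistant K562IR cells (RPMI 1640 with 25 mM HEPES, 10% FCS; kept in 1 μM imatinib, washed three times before use) grown 10 days in semisolid methylcellulose medium with 10% FBS, with or without compound. Colonies stained with 1 mg/mL MTT and image-analysed; three independent experiments, mean ± SD, two-way ANOVA with Tukey test.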

K562 [24] = assay: Anticlonogenic activity against human K562 cells assessed as reduction in total surface area of cell colonies at 0.05 to 10 nM measured after 10 days by MTT reagent based colony formation assay; format: functional; settings: dose 0.05-10 nM, time 10.0 day; in short: as §6
K562 [25] = assay: Anticlonogenic activity against human K562 cells assessed as reduction in average size of cell colonies at 0.05 to 10 nM measured after 10 days by MTT reagent based colony formation assay; format: functional; settings: dose 0.05-10 nM, time 10.0 day; in short: as §6
K-562R [26] = assay: Anticlonogenic activity against imatinib-resistant human K-562R cells assessed as reduction in number of cell colonies at 0.01 to 10 nM measured after 10 days by MTT reagent based colony formation assay; format: functional; settings: dose 0.01-10 nM, time 10.0 day; in short: as §6
K-562R [27] = assay: Anticlonogenic activity against imatinib-resistant human K-562R cells assessed as reduction of total surface of cell colonies at 0.01 to 10 nM measured after 10 days by MTT reagent based colony formation assay; format: functional; settings: dose 0.01-10 nM, time 10.0 day; in short: as §6
K-562R [28] = assay: Anticlonogenic activity against imatinib-resistant human K-562R cells assessed as reduction of average size of cell colonies at 0.01 to 10 nM measured after 10 days by MTT reagent based colony formation assay; format: functional; settings: dose 0.01-10 nM, time 10.0 day; in short: as §6

Work on `COc1cc2nc(Cl)nc(N(C)c3ccc4c(c3)cc3n4CCOC3)c2cc1OC` yielded an IC50 (HCT-116) of 361 nM.

In the case of `CN(c1ccc2c(c1)cc1n2CCOC1)c1cc(C#N)nc2ccccc12`, the IC50 (HCT-116) is reported as 2.8 nM.

`CCn1c(CO)cc2cc(N(C)c3cc(C)nc4ccccc34)ccc21` showed an IC50 (HCT-116) of 21.6 nM.

With `C=C(c1cc(OC)c(OC)c(OC)c1)c1ccc2c(c1)cc1n2CC=CC1` the IC50 (HCT-116) was 970 nM.

`COCc1cc2cc(N(C)c3cc(C)nc4ccccc34)ccc2n1C` gave an IC50 (HCT-116) of 10.2 nM.

Compound `COCOCc1cc2cc(N(C)c3cc(C)nc4ccccc34)ccc2n1C` has an IC50 (HCT-116) of 44.3 nM.

With `C=C(c1cc(OC)c(OC)c(OC)c1)c1ccc2c(c1)cc(CO)n2CC` the IC50 (HCT-116) was 0.52 nM, the Drug metabolism [1] was “Metabolite_Detected” and the Drug metabolism [2] was “Metabolite_Detected”. For the same compound, the Drug metabolism [3] was “Metabolite_Detected”, the Drug metabolism [4] was “Metabolite_Detected” and the half-life [5] was 70 h. The half-life [6] was 89 h and the IC50 [7] was 2900 nM.

For `C=C(c1cc(OC)c(OC)c(OC)c1)c1ccc2c(c1)cc(COC)n2C`, the IC50 (HCT-116) was 72.4 nM.

For `CCn1c(CO)cc2cc(N(C)c3nc(C)nc4ccccc34)ccc21`, the IC50 (HCT-116) was 0.08 nM, the Drug metabolism [8] was “Metabolite_Detected” and the Drug metabolism [1] was “Metabolite_Detected”. For the same compound, the Drug metabolism [9] was “Metabolite_Detected”, the Drug metabolism [3] was “Metabolite_Detected” and the half-life [5] was 140 h. For the same compound, the half-life [6] was 145 h, the IC50 [7] was 1900 nM and the IC50 (U-87 MG) was 0.51 nM. For the same compound, the IC50 (A549) was 0.7 nM, the IC50 (MDA-MB-231) was 0.25 nM and the IC50 (MIA PaCa-2) was 0.09 nM. It also gave an IC50 (HT-1080) of 0.08 nM, an IC50 (K562 [10]) of 0.26 nM and an IC50 (K-562R [11]) of 0.1 nM. For the same compound, the IC50 (HT-29) was 0.84 nM, the Activity (K562 [12]) was “Active” and the Activity (K562 [13]) was 21.3%. The Activity (K562 [14]) was 77.6%, the Activity (K562 [15]) was 22.3% and the Activity (K562 [16]) was 76.9%. For the same compound, the Activity (K562 [17]) was 23.1%, the Activity (K562 [18]) was 75.8% and the Activity (K562 [19]) was 31.2%. The Activity (K562 [20]) was 68.1%, the Activity (K562 [21]) was 39.2% and the Activity (K562 [22]) was 60%. The Activity (K562 [23]) was “Active”, the Activity (K562 [24]) was “Active” and the Activity (K562 [25]) was “Active”. The Activity (K-562R [26]) was “Active”, the Activity (K-562R [27]) was “Active” and the Activity (K-562R [28]) was “Active”.

Work on `COCc1cc2cc(N(C)c3cc(OC)c(OC)c(OC)c3)ccc2n1C` yielded an IC50 (HCT-116) of 47.5 nM.

With `CCn1c(CO)cc2cc(N(C)c3cc(OC)c(OC)c(OC)c3)ccc21` the IC50 (HCT-116) was 987 nM.

`C=C(c1ccc2c(c1)cc(CO)n2CC)c1cc(C)nc2ccccc12` gave an IC50 (HCT-116) of 1.47 nM.

With `C=C(c1ccc2c(c1)cc(CO)n2C)c1cc(C)nc2ccccc12` the IC50 (HCT-116) was 1.25 nM.
